Results from ChEMBL document CHEMBL1124344, “5-Piperazinylalkyl-2(3H)-oxazolones with neuroleptic activity” (J Med Chem, 1989).

Key:
Mus musculus [1] = experiment: Antagonistic activity against amphetamine-induced Hypermobility in mice, by administering perorally at a dose of 10 mg/kg; format: functional; conditions: route oral
In short: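 Male mice in groups of five, fasted overnight, given oral drug in arabic gum suspension (10 mL/kg) 1 or 5 h ahead. Amphetamine 4 mg/kg ip given 30 min after drug. Ten minutes later locomotion is recorded for 15 min in a photocell actophotometer. ED50 is 50% reduction versus control hypermotility, by probit analysis. Parenthetical entries give the maximal dose and percent activity.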

[2] = Lethal dose in mice (LD50) following i.p. dosing; format: toxicity, organism-based; conditions: mouse, in vivo, ip
In short: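 Acute toxicity tested in mice by the intraperitoneal route. LD50 is the dose killing 50% of treated mice, computed by Finney probit analysis; values are approximate.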

Mus musculus [3] = experiment: Inhibition of spontaneous motor activity in mice, by administering perorally at a dose of 10 mg/kg; format: functional; conditions: route oral
In short: (§1)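 Mice in groups of five were dosed orally with gum arabic suspensions at 10 mL/kg after an overnight fast, with a vehicle control group. Locomotion was counted for 10 min in a photocell activity cage, in at least two groups per dose. ED50, by probit analysis, is the dose giving 50% inhibition against controls.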

Rattus norvegicus [4] = experiment: Antagonistic activity against apomorphine-induced stereotypy in rats, by administering perorally at a dose of 20 mg/kg; format: functional; conditions: route oral
In short: (§2)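 Male rats fasted overnight and given oral doses in arabic gum suspension (10 mL/kg) 1 h, or 1 and 5 h, before challenge. Apomorphine 3 mg/kg iv, with stereotypy observed 20 min later. ED50 is the dose inhibiting stereotypy in 50% of rats, per Janssen's method. Parenthetical entries give the maximal dose and percent activity.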

Rattus norvegicus [5] = experiment: Activity to evoke catalepsy in rats, by administering perorally at a dose of 20 mg/kg; format: functional; conditions: route oral, read-out: Inhibition
In short: (§3)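 Rats fasted overnight and given oral doses in arabic gum suspension (10 mL/kg), 1 h before screening or 1 and 5 h before profile testing. Forelegs placed on a horizontal bar 7 cm high, three times at 5-min intervals. Immobility of at least 15 s counts as catalepsy. ED50 is the dose giving catalepsy in 50% of rats, by probit analysis. Parenthetical entries give the maximal dose and percent activity.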

Rattus norvegicus [6] = experiment: Antagonistic activity against apomorphine-induced stereotypy in rats, by administering perorally at a dose of 40 mg/kg; format: functional; conditions: route oral; in short: as §2
Mus musculus [7] = experiment: Inhibition of amphetamine-induced hypermobility in mice following p.o. administration.; format: functional; conditions: po
In short: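 Compounds were given orally to male mice (gum arabic suspension, 10 mL/kg, fasted) in groups of five. Amphetamine 4 mg/kg ip followed 30 min later. After another 10 min, motility was recorded for 15 min with a photocell actophotometer. ED50, by probit analysis, is the dose giving 50% reduction against controls.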

Rattus norvegicus [8] = experiment: Activity to evoke catalepsy in rats, by administering perorally at a dose of 40 mg/kg; format: functional; conditions: route oral; in short: as §3
Mus musculus [9] = experiment: Inhibition of spontaneous motor activity in mice, by administering perorally at a dose of 40 mg/kg; format: functional; conditions: route oral
In short: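 Mice fasted overnight, then dosed orally with compound (weighed as base) suspended in arabic gum, 10 mL/kg, with vehicle controls; 1 h pretreatment for screening tests, 1 or 5 h for others. Groups of five; locomotor activity counted 10 min in photocell activity cage, at least two groups per dose. ED50 = dose giving 50% inhibition versus controls, by probit analysis.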

Rattus norvegicus [10] = experiment: Antagonistic activity against apomorphine-induced stereotypy in rats, by administering perorally; format: functional; conditions: po; in short: as §2
Rattus norvegicus [11] = experiment: Activity to evoke catalepsy in rats, by administering perorally at a dose 150 mg/kg; format: functional; conditions: route oral; in short: as §3
Mus musculus [12] = experiment: Inhibition of spontaneous motor activity in mice, by administering perorally; format: functional; conditions: po; in short: as §1
Rattus norvegicus [13] = experiment: Activity to evoke catalepsy in rats, by administering perorally at a dose of 150 mg/kg; format: functional; conditions: route oral; in short: as §3
Rattus norvegicus [14] = experiment: Antagonistic activity against apomorphine-induced stereotypy in rats, by administering perorally at a dose of 400 mg/kg; format: functional; conditions: route oral; in short: as §2

| SMILES | inhibition in vivo at 10 mg/kg (Mus musculus [1]) | LD50 [2] | inhibition in vivo at 10 mg/kg (Mus musculus [3]) | inhibition in vivo at 20 mg/kg (Rattus norvegicus [4]) | percent of rats showing catalepsy at 20 mg/kg (Rattus norvegicus [5]) | inhibition in vivo at 40 mg/kg (Rattus norvegicus [6]) | ED50 (Mus musculus [7]) | inhibition in vivo at 40 mg/kg (Rattus norvegicus [8]) | inhibition in vivo at 40 mg/kg (Mus musculus [9]) | ED50 (Rattus norvegicus [10]) | inhibition in vivo at 150 mg/kg (Rattus norvegicus [11]) | ED50 (Mus musculus [12]) | inhibition in vivo at 150 mg/kg (Rattus norvegicus [13]) | inhibition in vivo at 400 mg/kg (Rattus norvegicus [14]) |
| --- | --- | --- | --- | --- | --- | --- | --- | --- | --- | --- | --- | --- | --- | --- |
| Oc1nc(-c2ccc(-c3ccccc3)cc2)c(CCN2CCN(c3ccccc3)CC2)o1 | 33% | 750 mg/kg | 32% | 0% | 0% | – | – | – | – | – | – | – | – | – |
| Oc1nc(-c2ccc(F)cc2)c(CCN2CCN(c3ccc(Cl)cc3Cl)CC2)o1 | – | 1000 mg/kg | – | – | – | 0% | 23.9 mg/kg | 0% | 45% | – | – | – | – | – |
| CCn1c(-c2ccc(F)cc2)c(CCN2CCN(c3ccccc3)CC2)oc1=O | – | 750 mg/kg | – | – | – | – | 17 mg/kg | – | – | 75 mg/kg | 0% | 15.4 mg/kg | – | – |
| Oc1nc(-c2ccc(Cl)cc2)c(CCN2CCN(c3ccccc3)CC2)o1 | – | > 1000 mg/kg | – | – | – | – | 4.7 mg/kg | – | – | – | – | 3 mg/kg | 0% | 0% |
